Experiments:
[1] = tested on: Brassica rapa subsp. oleifera; assay: Herbicidal activity against Brassica rapa subsp. oleifera assessed as growth inhibition at 10 ug/ml; format: functional; conditions: read-out: GI
Outline: (§1)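 Compounds formulated as 10 g/L emulsified concentrates (DMSO solvent, Tween-80 emulsifier), diluted in water and applied to pot-grown plants in a greenhouse (23 ± 1 °C, 60 ± 5% RH, 8 h/day photoperiod). Distilled water and 2,4-D serve as references. Shoot height, root length and fresh weight are measured per cup. Percent inhibition is taken relative to water; mean of three repeats.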

Echinochloa crus-galli [2] = assay: Herbicidal activity against Echinochloa crus-galli (barnyard grass) assessed as growth inhibition at 100 ug/ml; format: functional; conditions: read-out: GI; outline: as §1
[3] = tested on: Brassica rapa subsp. oleifera; assay: Herbicidal activity against Brassica rapa subsp. oleifera assessed as growth inhibition at 100 ug/ml; format: functional; conditions: read-out: GI; outline: as §1
Echinochloa crus-galli [4] = assay: Herbicidal activity against Echinochloa crus-galli (barnyard grass) assessed as growth inhibition at 10 ug/ml; format: functional; conditions: read-out: GI; outline: as §1
Echinochloa crus-galli [5] = assay: Herbicidal activity against Echinochloa crus-galli (barnyard grass); format: functional, organism-based; outline: as §1
[6] = tested on: Brassica rapa subsp. oleifera; assay: Herbicidal activity against Brassica rapa subsp. oleifera; format: functional, organism-based; outline: as §1

SMILES	inhibition of growth at 10 µg/mL [1]	inhibition of growth at 100 µg/mL (Echinochloa crus-galli [2])	inhibition of growth at 100 µg/mL [3]	inhibition of growth at 10 µg/mL (Echinochloa crus-galli [4])	EC50 (Echinochloa crus-galli [5])	EC50 [6]
COc1cc(OC)c(/C=N\NC(=O)c2cc3c(cn2)[nH]c2ccccc23)c(OC)c1	13.8%	12.6%	42.7%	0%	–	–
COc1cc(/C=N\NC(=O)C2Cc3c([nH]c4ccccc34)CN2)cc(OC)c1OC (stereo not drawn)	5.28%	23.8%	33.5%	2.51%	–	–
O=C(N/N=C\c1ccc(C(F)(F)F)cc1)c1cc2c([nH]c3ccccc32)c(-c2ccc(Cl)cc2)n1	66.9%	57.9%	93.7%	24.1%	–	–
COc1ccc(/C=N\NC(=O)C2Cc3c([nH]c4ccccc34)CN2)cc1 (stereo not drawn)	8.69%	8.62%	37.1%	0%	–	–
O=C(N/N=C\c1ccco1)c1cc2c(cn1)[nH]c1ccccc12	2.59%	0%	17.9%	0%	–	–
O=C(N/N=C\c1ccccc1)C1Cc2c([nH]c3ccccc23)CN1 (stereo not drawn)	3.75%	15%	25.3%	0%	–	–
O=C(N/N=C\c1ccc(C(F)(F)F)cc1)c1cc2c([nH]c3ccccc32)c(-c2ccc(C(F)(F)F)cc2)n1	35.4%	35.7%	76.5%	9.76%	–	–
COc1ccc(/C=N\NC(=O)c2cc3c(cn2)[nH]c2ccccc23)cc1	24.7%	29.6%	71.6%	17.5%	–	–
O=C(N/N=C\c1ccccc1)c1cc2c([nH]c3ccccc32)c(-c2ccccc2)n1	62.1%	73.9%	100%	30.4%	4.83 µM	4.83 µM
O=C(N/N=C\c1ccccc1O)c1cc2c(cn1)[nH]c1ccccc12	19.4%	47.6%	50.1%	18.1%	–	–
O=C(N/N=C\c1ccccc1)c1cc2c([nH]c3ccccc32)c(-c2ccc(Cl)cc2)n1	67%	43.7%	91.7%	16.7%	–	–
Cc1nc(C(=O)N/N=C\c2ccccc2)cc2c1[nH]c1ccccc12	37.2%	51.5%	87%	21.9%	–	–
COc1cc(/C=N\NC(=O)c2cc3c(cn2)[nH]c2ccccc23)ccc1O	27.4%	33%	63.2%	13.3%	–	–
O=C(N/N=C\c1ccccc1)c1cc2c([nH]c3ccccc32)c(-c2ccc(C(F)(F)F)cc2)n1	27.1%	31.2%	82.3%	19.4%	–	–
O=C(N/N=C\c1ccc(C(F)(F)F)cc1)c1cc2c([nH]c3ccccc32)c(-c2ccccc2)n1	57.9%	60.3%	100%	27.9%	14.2 µM	14.2 µM
COc1cc(/C=N\NC(=O)c2cc3c(cn2)[nH]c2ccccc23)cc(OC)c1OC	16.3%	37.1%	58.4%	15.1%	–	–
O=C(N/N=C\c1ccc([N+](=O)[O-])cc1)c1cc2c(cn1)[nH]c1ccccc12	30.9%	43.2%	85.4%	24.6%	–	–
Cc1n[nH]c(Cl)c1/C=N\NC(=O)c1cc2c(cn1)[nH]c1ccccc12	32.2%	28.1%	90.8%	6.34%	–	–
O=C(N/N=C\c1ccc(Cl)cc1)c1cc2c(cn1)[nH]c1ccccc12	18%	0%	47.3%	0%	–	–
O=C(N/N=C\Nc1ccc(C(F)(F)F)cc1)C1Cc2c([nH]c3ccccc23)CN1 (stereo not drawn)	0%	0%	16.4%	0%	–	–
O=C(NN=C(c1ccccc1)c1ccccc1)c1cc2c(cn1)[nH]c1ccccc12	0%	0%	10.5%	0%	–	–
O=C(N/N=C\c1ccccc1)c1cc2c(cn1)[nH]c1ccccc12	18.1%	35.9%	55.6%	11.8%	–	–
COc1ccc2c(c1)[nH]c1c(C)nccc12 [HARMINE]	20.2%	32.5%	53.7%	10.8%	–	–
O=C(N/N=C\Nc1ccc(C(F)(F)F)cc1)c1cc2c(cn1)[nH]c1ccccc12	7.52%	0%	23.7%	0%	–	–
O=C(O)COc1ccc(Cl)cc1Cl [2,4-DICHLOROPHENOXYACETIC ACID]	–	100%	100%	100%	–	–
